# Measured values published in BindingDB's records for doi:10.1021/acs.jmedchem.8b01402 (University of Bristol, 2019).
# Target: Transcriptional enhancer factor TEF-1 (Homo sapiens, UniProt P28347)
# Experiment: Inhibition of NL-tagged YAP (unknown origin) interaction with myc-tagged human TEAD1 preincubated for 1 hr followed by NL-tagged YAP addition by NanoGlo assay
# Procedure, shortened: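 Myc-TEAD1 from transfected HeLa lysate was captured with anti-myc antibody on protein-G-coated 96-well plates. Wells were pretreated with compound in PBS for 1 h at 4 °C, then co-incubated with lysate from HeLa cells expressing YAP–nanoluciferase. After four PBS washes, bound YAP–NL was read with NanoGlo.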
# Sequence of Transcriptional enhancer factor TEF-1 (P28347 whole entry): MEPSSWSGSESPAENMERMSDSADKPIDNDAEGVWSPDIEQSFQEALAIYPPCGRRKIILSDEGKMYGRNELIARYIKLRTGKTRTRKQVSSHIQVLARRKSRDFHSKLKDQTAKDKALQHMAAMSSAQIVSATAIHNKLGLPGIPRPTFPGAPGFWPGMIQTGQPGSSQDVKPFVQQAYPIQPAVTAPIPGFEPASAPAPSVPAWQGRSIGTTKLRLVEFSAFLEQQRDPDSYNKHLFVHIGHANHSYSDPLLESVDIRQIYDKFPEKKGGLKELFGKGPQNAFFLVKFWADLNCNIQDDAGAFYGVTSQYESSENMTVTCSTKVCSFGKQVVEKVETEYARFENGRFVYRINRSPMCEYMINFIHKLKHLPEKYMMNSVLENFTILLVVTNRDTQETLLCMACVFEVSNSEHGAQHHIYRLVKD
structure (smiles),measurement,value
Cc1ccc2c(c1)c1c3n2CCN(C[C@H](O)CN2CCN(C(=O)c4ccco4)CC2)[C@@H]3CCC1,IC50,48 µM
